Source: ChEMBL document CHEMBL3822400, “New structure-activity relationships of N-acetamide substituted pyrazolopyrimidines as pharmacological ligands of TSPO” (Bioorg Med Chem Lett, 2016)

Tests used:
[1] = Fraction unbound in human plasma after 4.5 hrs by rapid equilibrium dialysis method; format: ADME, cell-free
Method in brief: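 Equilibrium dialysis of plasma against buffer. After dialysis, the buffer and plasma fractions were extracted and analysed by standard LC-MS to quantify the compound.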

Translocator protein = Translocator protein (Rattus norvegicus, UniProt P16257); experiment: Displacement of [3H]-PK11195 from TSPO in rat C6 cell lysate after 2 hrs by liquid scintillation counting; format: cell-free
[2] = Lipophilicity, log P of the compound at pH 7.5 by HPLC method; format: physicochemical; details: buffer

Sequence of Translocator protein (P16257 whole entry, looked up): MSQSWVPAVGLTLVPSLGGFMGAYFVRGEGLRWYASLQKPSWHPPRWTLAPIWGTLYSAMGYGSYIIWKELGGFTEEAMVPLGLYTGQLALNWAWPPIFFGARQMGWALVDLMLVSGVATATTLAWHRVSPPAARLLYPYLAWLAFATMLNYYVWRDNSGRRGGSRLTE

| SMILES | Fu [1] [%] | Ki (Translocator protein) [nM] | logP [2] |
| --- | --- | --- | --- |
| CCc1cc(CC)n2nc(-c3ccc(OC)cc3)c(CC(=O)N(C(C)CC)C(C)CC)c2n1 (stereo not drawn) |  | 14.4 | 3.75 |
| CCc1cc(CC)n2nc(-c3ccc(OC)cc3)c(CC(=O)N(CC)C(C)(C)C)c2n1 |  | 59.1 | 3.32 |
| CCc1cc(CC)n2nc(-c3ccc(OC)cc3)c(CC(=O)N3CCCCC3)c2n1 |  | 49.2 | 2.96 |
| CCc1cc(CC)n2nc(-c3ccc(OC)cc3)c(CC(=O)N(C(C)C)C(C)C)c2n1 |  | 20 | 3.26 |
| CCCCCN(CCCCC)C(=O)Cc1c(-c2ccc(OC)cc2)nn2c(CC)cc(CC)nc12 |  | 2.17 | 4.29 |
| CCCCCCN(CCCCCC)C(=O)Cc1c(-c2ccc(OC)cc2)nn2c(CC)cc(CC)nc12 |  | 18.6 | 4.78 |
| CCc1cc(CC)n2nc(-c3ccc(OC)cc3)c(CC(=O)N3CCC3)c2n1 |  | 87.8 | 2.58 |
| CCc1cc(CC)n2nc(-c3ccc(OC)cc3)c(CC(=O)N(C)C(C)(C)C)c2n1 | 1.3 | 94.8 | 3.13 |
| CCc1cc(CC)n2nc(-c3ccc(OC)cc3)c(CC(=O)N3CCCC3)c2n1 |  | 127 | 2.72 |

Next, values leading:

| Fu [1] [%] | Ki (Translocator protein) [nM] | logP [2] | SMILES |
| --- | --- | --- | --- |
| 1.1 |  |  | CCc1cc(CC)n2nc(-c3ccc(OC)cc3)c(CC(=O)N(CC)CC)c2n1 |
| 0.6 | 0.28 | 3.27 | CCc1cc(CC)n2nc(-c3ccc(OC)cc3)c(CC(=O)N(CC)c3ccccc3)c2n1 |
|  | 37.6 | 2.47 | CCc1cc(CC)n2nc(-c3ccc(OC)cc3)c(CC(=O)N(C)C)c2n1 |
| 0.7 | 5.57 | 3.35 | CCCN(CCC)C(=O)Cc1c(-c2ccc(OC)cc2)nn2c(CC)cc(CC)nc12 |
|  | 13.2 | 3.77 | CCc1cc(CC)n2nc(-c3ccc(OC)cc3)c(CC(=O)N(CC(C)C)CC(C)C)c2n1 |
| 0.3 | 7.34 | 3.81 | CCCCN(CCCC)C(=O)Cc1c(-c2ccc(OC)cc2)nn2c(CC)cc(CC)nc12 |
| 1.1 | 6.44 | 3.11 | CCc1cc(CC)n2nc(-c3ccc(OC)cc3)c(CC(=O)N(C)c3ccccc3)c2n1 |
|  | 397 | 3.73 | CCc1cc(CC)n2nc(-c3ccc(OC)cc3)c(CC(=O)N(Cc3ccccc3)Cc3ccccc3)c2n1 |
